The structures appear in SMILES notation. Several values for one entry are separate records, joined by “and”; a condition that tells them apart may be missing. Identical values can stand only once.

The subject of one experiment is MCF-7. The experiment is described as follows: SRB assay, in vitro anticancer activity. In kind it is cell-based. The following applies: Homo sapiens, MCF7, 48 h, read-out: GI50 MCF-7. For orientation: The SRB assay estimates cell density from bound dye.
The test system of the next experiment is HeLa. The experiment is described as follows: SRB assay, in vitro anticancer activity. The format is cell-based. The settings on record: Homo sapiens, 48 h, read-out: GI50 HeLa.
Another experiment concerns MIAPACA. As to the kind of experiment: SRB assay, in vitro anticancer activity. In kind it is cell-based. The following applies: Homo sapiens, MIA PaCa-2, 48 h, read-out: GI50 MIAPACA.
For experiment [1], the system named is caspase 3/7, 8, and 9 in HeLa, MCF-7 and MIA PaCa2 cancer cells. As to the kind of experiment: Caspase 3/7, 8 and 9 activation, values not assigned to a caspase or cell line. In kind it is cell-based, human. The following applies: MCF-7 and MIA PaCa2 cells, assignment and concentration not clear.
The subject of another experiment is bovine brain tubulin. As to the kind of experiment: Tubulin polymerization assay. The format is biochemical. The settings on record: read-out: Tubulin polymerization inhibition IC50; 2 mg/mL tubulin, 37 °C.
The subject of another experiment is MCF-7, HeLa and MIAPACA. The experiment is described as follows: SRB assay, range stated over three cell lines. The format is cell-based. The following applies: Homo sapiens, read-out: GI50 against three cell lines. In a few lines: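 Human MCF-7, HeLa and MIA PaCa-2 cancer cell lines are exposed to the test compounds, with podophyllotoxin as positive control. Growth inhibition is reported as GI50.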

In the next experiment the test system is HeLa and MIAPACA. The experiment is described as follows: SRB assay, range stated over two cell lines. In kind it is cell-based. The following applies: Homo sapiens, read-out: GI50 against HeLa and MIAPACA.
For experiment [2], the system named is caspase 3/7 in MCF-7 cells. As to the kind of experiment: Caspase-Glo 3/7 activation assay. In kind it is cell-based, human. The settings on record: 20 μg ml^−1, 24 h. In a few lines: (§1)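 Caspase 3/7 activation in the named human cancer cells is expressed as percent activation after treatment with the test compound. Podophyllotoxin is run alongside as the positive control.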

The subject of experiment [3] is caspase 3/7 in MIA PaCa2 cells. The experiment is described as follows: Caspase-Glo 3/7 activation assay. The format is cell-based, human. The following applies: 20 μg ml^−1, 24 h. The procedure, abridged: as §1
Experiment [4] concerns caspase 3/7 in HeLa cells. As to the kind of experiment: Caspase-Glo 3/7 activation assay. In kind it is cell-based, human. The settings on record: 20 μg ml^−1, 24 h. In a few lines:
as §1

`COc1cc([C@@H]2c3cc4c(cc3[C@@H](OCc3cc(-c5cc(Cl)cc(Cl)c5)no3)[C@H]3COC(=O)C23)OCO4)cc(OC)c1OC` (some centres unmarked) [Compound 6m]: the GI50 (in general, the concentration giving 50% growth inhibition) with MCF-7 is 0.36 ± 0.17 µM; with HeLa, 2.19 ± 0.84 µM; in the experiment with MIAPACA, 2.33 ± 0.18 µM. Also, the “caspase 3/7, 8, and 9 activations” value in experiment [1] is 44.8% and 53.4% and 65.0% and 63.0% and 41.9% and 51.7%. Besides, in the experiment on bovine brain tubulin, the IC50 (in general, the midpoint of a concentration-inhibition curve) is 3.79 µM.

Regarding `COc1cc([C@@H]2c3cc4c(cc3[C@H](O)[C@H]3COC(=O)[C@H]23)OCO4)cc(OC)c1OC` [Podophyllotoxin, podophyllotoxin, reference compound], the GI50 was 0.31 ± 0.19 µM in the experiment with MCF-7; 0.74 ± 0.23 µM in the experiment with HeLa; 0.51 ± 0.12 µM with MIAPACA; 0.31 to 0.51 µM in the experiment with MCF-7, HeLa and MIAPACA; 0.51 to 0.74 µM with HeLa and MIAPACA. The “caspase 3/7 activation” value worked out at 91.9% in experiment [2], 88.6% in experiment [3] and 86.9% in experiment [4]. In the experiment with bovine brain tubulin, the IC50 came out at 0.84 µM.

Turning to `COc1cc([C@@H]2c3cc4c(cc3[C@@H](OCc3cc(-c5cccc(C)c5)no3)[C@H]3COC(=O)C23)OCO4)cc(OC)c1OC` (some centres unmarked) [Compound 6c], the 50% growth inhibitory concentration (GI50) in the experiment with MCF-7 was 3.92 ± 0.82 µM; with HeLa, 3.83 ± 1.54 µM; with MIAPACA it was 4.67 ± 1.93 µM.

For the molecule `COc1cc([C@@H]2c3cc4c(cc3[C@@H](OCc3cc(-c5cccc(Cl)c5)no3)[C@H]3COC(=O)C23)OCO4)cc(OC)c1OC` (some centres unmarked) [Compound 6k], the GI50 with MCF-7 came to 3.15 ± 0.43 µM; with HeLa, 9.68 ± 3.12 µM; with MIAPACA it was 18.3 ± 2.87 µM.

`COc1cc([C@@H]2c3cc4c(cc3[C@@H](OCc3cc(-c5ccc(Cl)cc5)no3)[C@H]3COC(=O)C23)OCO4)cc(OC)c1OC` (some centres unmarked) [Compound 6f]: the GI50 turned out to be 2.13 ± 0.37 µM with MCF-7, 3.05 ± 1.02 µM with HeLa and 3.14 ± 0.32 µM in the experiment with MIAPACA.

As for `COc1cc([C@@H]2c3cc4c(cc3[C@@H](OCc3cc(-c5ccc(Br)cc5)no3)[C@H]3COC(=O)C23)OCO4)cc(OC)c1OC` (some centres unmarked) [Compound 6g], the GI50 was determined as 4.32 ± 0.83 µM with MCF-7, 7.48 ± 0.69 µM in the experiment with HeLa and 6.84 ± 2.01 µM in the experiment on MIAPACA.

In the case of `COc1cc([C@@H]2c3cc4c(cc3[C@@H](OCc3cc(-c5ccc([N+](=O)[O-])cc5)no3)[C@H]3COC(=O)C23)OCO4)cc(OC)c1OC` (some centres unmarked) [Compound 6j], the GI50 in the experiment on MCF-7 is 0.23 ± 0.12 µM; in the experiment with HeLa, 1.11 ± 0.29 µM; in the experiment on MIAPACA, 1.54 ± 0.18 µM; in the experiment with HeLa and MIAPACA, 1.03 to 1.54 µM. Moreover, in experiment [2], the “caspase 3/7 activation” value came out at 90.1%. For the same molecule, in the experiment with bovine brain tubulin, the IC50 was found to be 1.32 µM.

On to `COc1cc([C@@H]2c3cc4c(cc3[C@@H](OCc3cc(-c5ccc(F)cc5)no3)[C@H]3COC(=O)C23)OCO4)cc(OC)c1OC` (some centres unmarked) [Compound 6h], for which the results for the concentration for 50% growth inhibition (GI50) with MCF-7, in the experiment on HeLa and in the experiment on MIAPACA were 4.87 ± 0.79 µM, 6.12 ± 1.08 µM and 13.1 ± 3.27 µM, respectively.

Consider `COc1cc([C@@H]2c3cc4c(cc3[C@@H](OCc3cc(-c5cc(C)cc(C)c5)no3)[C@H]3COC(=O)C23)OCO4)cc(OC)c1OC` (some centres unmarked) [Compound 6d], for which the values for the GI50 with MCF-7, in the experiment with HeLa and in the experiment with MIAPACA were 1.34 ± 0.23 µM, 2.74 ± 0.52 µM and 2.28 ± 0.29 µM, respectively.

The record behind these values is paper PMC11276401 (RSC Advances, 2024).
